Assay results published in ChEMBL document CHEMBL1165858, “Synthesis and biological evaluation of beta-chloro vinyl chalcones as inhibitors of TNF-alpha and IL-6 with antimicrobial activity” (Eur J Med Chem, 2010).
≈ marks a conversion by molar mass, not a printed value. Calls of active or inactive are those of the source. The rule behind the calls is not given here.

Key:
[1] = system: Escherichia coli; experiment: Antibacterial activity against Escherichia coli NCIM 2065 at > 100 […] after 24 hrs by disc diffusion method; format: functional, organism-based
[2] = system: THP-1; experiment: Antiinflammatory activity in human THP1 cells assessed as inhibition of LPS-induced IL-6 secretion at 10 uM treated 30 mins before LPS challenge measured after 24 hrs by ELISA relative to control; format: functional
Outline: (§1)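 THP-1 cells were grown in RPMI 1640 with 10% FBS and penicillin/streptomycin, then differentiated with PMA. Compound or vehicle (0.5% DMSO) was added for 30 min at 37 °C, followed by LPS (E. coli 0127:B8, final 1 µg/mL). After 24 h at 37 °C in 5% CO2, TNF-α and IL-6 in the supernatants were quantified by ELISA. Values are the mean of n = 2.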

[3] = system: Candida albicans; experiment: Antibacterial activity against Candida albicans NCIM 3100 at > 100 […] after 72 hrs by disc diffusion method; format: functional, organism-based
[4] = system: Proteus vulgaris; experiment: Antibacterial activity against Proteus vulgaris NCIM 2813 after 24 hrs by disc diffusion method; format: functional; details: for MIC: Proteus vulgaris, NCIM 2813, 24 h
Outline: (§2)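 Paper disc diffusion (6.25 mm Whatman no.1 discs, dry-heat sterilized at 140 °C for 1 h) loaded with compounds at different concentrations in DMSO. Discs were placed in triplicate on nutrient agar seeded with fresh bacterial culture and incubated at 37 °C for 24 h, with solvent and growth controls. Zones of inhibition (mm) and MIC, the concentration completely inhibiting growth, were recorded.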

[5] = system: THP-1; experiment: Antiinflammatory activity in human THP1 cells assessed as inhibition of LPS-induced TNFalpha secretion at 10 uM treated 30 mins before LPS challenge measured after 24 hrs by ELISA relative to control; format: functional; outline: as §1
[6] = system: Trichoderma viride; experiment: Antibacterial activity against Trichoderma viride TT at > 100 […] after 72 hrs by disc diffusion method; format: functional, organism-based
[7] = Cytotoxicity against […] at 10 uM; format: cell-based
[8] = system: Aspergillus niger; experiment: Antibacterial activity against Aspergillus niger NCIM 545 after 72 hrs by disc diffusion method; format: functional
Outline: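 Agar disc diffusion against fungi. Fungi were maintained on potato dextrose agar at (25 ± 2) °C for five days before use. Compounds were dissolved in DMSO (10 mg/mL initial solutions) and loaded on discs placed on freshly seeded plates alongside a solvent control disc. Plates were held at 4 °C for 24 h for diffusion, then incubated at 37 ± 5 °C for 72 h. Zones of inhibition (mm) and MICs were recorded.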

[9] = system: Bacillus subtilis; experiment: Antibacterial activity against Bacillus subtilis NCIM 2546 at > 100 […] after 24 hrs by disc diffusion method; format: functional, organism-based
[10] = system: Staphylococcus aureus; experiment: Antibacterial activity against Staphylococcus aureus NCIM 2120 at > 100 […] after 24 hrs by disc diffusion method; format: functional, organism-based
[11] = system: Aspergillus fumigatus; experiment: Antibacterial activity against Aspergillus fumigatus NCIM 902 at > 100 […] after 72 hrs by disc diffusion method; format: functional, organism-based
[12] = system: Klebsiella pneumoniae; experiment: Antibacterial activity against Klebsiella pneumoniae NCIM 5082 at > 100 […] after 24 hrs by disc diffusion method; format: functional, organism-based
[13] = system: Penicillium chrysogenum; experiment: Antibacterial activity against Penicillium chrysogenum NCIM 707 at > 100 […] after 72 hrs by disc diffusion method; format: functional, organism-based
[14] = system: Aspergillus niger; experiment: Antibacterial activity against Aspergillus niger NCIM 545 at > 100 […] after 72 hrs by disc diffusion method; format: functional, organism-based
[15] = system: Escherichia coli; experiment: Antibacterial activity against Escherichia coli NCIM 2065 after 24 hrs by disc diffusion method; format: functional; outline: as §2
[16] = system: Bacillus subtilis; experiment: Antibacterial activity against Bacillus subtilis NCIM 2546 after 24 hrs by disc diffusion method; format: functional; outline: as §2

MIC [1]	MIC [3]	MIC [4] [µg/mL]	MIC [6]	MIC ([8]; Aspergillus niger, NCIM 545, 72 h) [µg/mL]	MIC [9]	MIC [10]	MIC [11]	MIC [12]	MIC [13]	MIC [14]	MIC ([15]; Escherichia coli, NCIM 2065, 24 h) [µg/mL]	SMILES	inhibition at 10 µM [2] [%]	inhibition zone (IZ) [4] [mm]	inhibition at 10 µM [5] [%]	Activity [7]	inhibition zone (IZ) [8] [mm]	inhibition zone (IZ) [15] [mm]	inhibition zone (IZ) [16] [mm]
inactive	inactive	50 (≈ 133 µM)	inactive	50 (≈ 133 µM)	inactive	inactive	inactive	inactive	inactive			COc1ccc(/C(Cl)=C/C=C/C(=O)c2c(O)cc(OC)cc2OC)cc1	78	17	18	Non-toxic	16		
	inactive	25 (≈ 65.9 µM)	inactive			inactive	inactive	inactive	inactive	inactive	50 (≈ 132 µM)	COc1cc(O)c(C(=O)/C=C/C=C(\Cl)c2cccc(Cl)c2)c(OC)c1	31	18	0	Non-toxic		16	12
